# How the values were obtained:
# [1] = target: Histone deacetylase 4 (Homo sapiens, UniProt P56524); assay: Inhibition of human recombinant HDAC4 by Michaelis-Menten equation analysis
# [2] = target: Histone deacetylase 2 (Homo sapiens, UniProt Q92769); assay: Inhibition of human recombinant HDAC2 by Michaelis-Menten equation analysis
# [3] = Cytotoxicity against HDF after 72 hrs by MTS assay; details: human, HDF cells
# [4] = system: HCT-116; assay: Cytotoxicity against human HCT116 cells after 72 hrs by MTS assay; assay type: functional; details: HCT-116, 72 h
# [5] = system: Liver; assay: Half life in mouse liver microsomes assessed as gluconoride formation at 0.4 ug/mL by HPLC-MS analysis in presence of UDPGA; assay type: ADME, Microsome
# How it was run: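 Mouse liver microsome incubation run for phase II conjugation, with UDPGA added. Half-life was determined, and the glucuronide conjugate was detected by mass spectrometry.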
# [6] = target: T1, Histone deacetylase 8 (Homo sapiens, UniProt Q9BY41); assay: Inhibition of human recombinant HDAC8 by Michaelis-Menten equation analysis
# T1 sequence (Q9BY41 whole entry): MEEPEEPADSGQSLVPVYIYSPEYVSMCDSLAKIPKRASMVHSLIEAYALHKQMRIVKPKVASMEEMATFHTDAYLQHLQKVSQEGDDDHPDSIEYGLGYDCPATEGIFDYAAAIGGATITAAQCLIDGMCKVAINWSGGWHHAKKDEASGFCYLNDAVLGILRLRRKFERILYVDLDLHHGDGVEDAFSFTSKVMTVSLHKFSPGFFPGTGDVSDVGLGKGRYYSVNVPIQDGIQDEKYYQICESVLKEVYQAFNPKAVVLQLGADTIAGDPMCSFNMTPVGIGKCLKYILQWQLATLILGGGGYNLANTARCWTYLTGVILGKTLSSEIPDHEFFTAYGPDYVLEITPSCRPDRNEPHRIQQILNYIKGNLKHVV
# [7] = target: Histone deacetylase 5 (Homo sapiens, UniProt Q9UQL6); assay: Inhibition of human recombinant HDAC5 by Michaelis-Menten equation analysis
# Histone deacetylase 5, sequence (Q9UQL6 whole entry): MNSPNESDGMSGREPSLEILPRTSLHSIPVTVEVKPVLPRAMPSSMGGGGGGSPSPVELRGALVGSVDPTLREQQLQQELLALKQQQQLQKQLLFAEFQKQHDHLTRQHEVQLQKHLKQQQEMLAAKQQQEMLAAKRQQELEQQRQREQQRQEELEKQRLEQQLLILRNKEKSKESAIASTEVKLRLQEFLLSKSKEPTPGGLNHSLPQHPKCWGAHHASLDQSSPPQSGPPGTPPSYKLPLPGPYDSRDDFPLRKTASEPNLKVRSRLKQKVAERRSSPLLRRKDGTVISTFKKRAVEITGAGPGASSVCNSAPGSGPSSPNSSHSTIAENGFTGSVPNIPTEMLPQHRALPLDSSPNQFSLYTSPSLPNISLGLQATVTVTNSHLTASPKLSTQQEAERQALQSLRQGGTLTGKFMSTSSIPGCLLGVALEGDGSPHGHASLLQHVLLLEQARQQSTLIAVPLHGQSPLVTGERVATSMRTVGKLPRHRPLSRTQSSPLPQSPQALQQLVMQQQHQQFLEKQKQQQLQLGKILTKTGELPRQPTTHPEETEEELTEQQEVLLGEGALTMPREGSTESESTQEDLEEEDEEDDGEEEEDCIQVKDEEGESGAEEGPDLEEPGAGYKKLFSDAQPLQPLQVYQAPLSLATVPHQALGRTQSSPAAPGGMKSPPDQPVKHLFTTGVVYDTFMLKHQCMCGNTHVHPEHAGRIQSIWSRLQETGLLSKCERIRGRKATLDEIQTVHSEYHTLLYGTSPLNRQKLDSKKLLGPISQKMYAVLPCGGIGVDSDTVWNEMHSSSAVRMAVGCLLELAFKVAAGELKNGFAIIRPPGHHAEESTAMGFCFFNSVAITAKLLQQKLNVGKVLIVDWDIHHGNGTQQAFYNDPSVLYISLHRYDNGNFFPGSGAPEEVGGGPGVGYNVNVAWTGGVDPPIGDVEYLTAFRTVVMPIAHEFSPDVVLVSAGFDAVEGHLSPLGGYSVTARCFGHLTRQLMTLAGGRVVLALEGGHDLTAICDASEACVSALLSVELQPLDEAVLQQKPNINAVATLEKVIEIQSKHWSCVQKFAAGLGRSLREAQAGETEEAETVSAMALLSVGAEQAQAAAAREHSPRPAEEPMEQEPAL
# [8] = species on record: Homo sapiens; assay: Selectivity ratio of Ki for human recombinant HDAC1 to Ki for human recombinant HDAC2
# [9] = system: Jurkat; assay: Cytotoxicity against human Jurkat cells after 72 hrs by MTS assay; assay type: functional
# [10] = species on record: Homo sapiens; assay: Selectivity ratio of Ki for human recombinant HDAC8 to Ki for human recombinant HDAC2
# [11] = system: BXPC-3; assay: Cytotoxicity against human BxPC3 cells after 72 hrs by MTS assay; assay type: functional; details: BXPC-3, 72 h
# [12] = system: HuT78; assay: Cytotoxicity against human HUT78 cells after 72 hrs by MTS assay; assay type: functional; details: HuT78, 72 h
# [13] = species on record: Homo sapiens; assay: Selectivity ratio of Ki for human recombinant HDAC4 to Ki for human recombinant HDAC2
# [14] = species on record: Homo sapiens; assay: Selectivity ratio of Ki for human recombinant HDAC6 to Ki for human recombinant HDAC2
# [15] = species on record: Homo sapiens; assay: Selectivity ratio of Ki for human recombinant HDAC5 to Ki for human recombinant HDAC2
# [16] = target: Histone deacetylase 1 (Homo sapiens, UniProt Q13547); assay: Inhibition of human recombinant HDAC1 by Michaelis-Menten equation analysis
# Histone deacetylase 1, sequence (Q13547 whole entry): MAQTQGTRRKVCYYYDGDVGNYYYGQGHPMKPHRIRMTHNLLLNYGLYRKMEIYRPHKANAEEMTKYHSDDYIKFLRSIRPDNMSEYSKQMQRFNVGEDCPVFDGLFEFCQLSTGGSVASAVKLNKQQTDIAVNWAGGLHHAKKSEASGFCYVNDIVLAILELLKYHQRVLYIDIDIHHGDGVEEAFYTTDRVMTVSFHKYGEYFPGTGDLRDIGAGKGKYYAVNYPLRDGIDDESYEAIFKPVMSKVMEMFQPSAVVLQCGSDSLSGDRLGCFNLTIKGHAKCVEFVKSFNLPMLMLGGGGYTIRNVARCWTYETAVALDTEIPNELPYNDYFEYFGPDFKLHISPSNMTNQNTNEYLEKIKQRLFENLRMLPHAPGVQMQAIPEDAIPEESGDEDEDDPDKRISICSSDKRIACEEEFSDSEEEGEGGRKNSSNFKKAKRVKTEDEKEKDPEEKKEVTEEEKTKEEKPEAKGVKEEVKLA
# [17] = target: T2, Protein deacetylase HDAC6 (Homo sapiens, UniProt Q9UBN7); assay: Inhibition of human recombinant HDAC6 by Michaelis-Menten equation analysis
# T2 sequence (Q9UBN7 whole entry): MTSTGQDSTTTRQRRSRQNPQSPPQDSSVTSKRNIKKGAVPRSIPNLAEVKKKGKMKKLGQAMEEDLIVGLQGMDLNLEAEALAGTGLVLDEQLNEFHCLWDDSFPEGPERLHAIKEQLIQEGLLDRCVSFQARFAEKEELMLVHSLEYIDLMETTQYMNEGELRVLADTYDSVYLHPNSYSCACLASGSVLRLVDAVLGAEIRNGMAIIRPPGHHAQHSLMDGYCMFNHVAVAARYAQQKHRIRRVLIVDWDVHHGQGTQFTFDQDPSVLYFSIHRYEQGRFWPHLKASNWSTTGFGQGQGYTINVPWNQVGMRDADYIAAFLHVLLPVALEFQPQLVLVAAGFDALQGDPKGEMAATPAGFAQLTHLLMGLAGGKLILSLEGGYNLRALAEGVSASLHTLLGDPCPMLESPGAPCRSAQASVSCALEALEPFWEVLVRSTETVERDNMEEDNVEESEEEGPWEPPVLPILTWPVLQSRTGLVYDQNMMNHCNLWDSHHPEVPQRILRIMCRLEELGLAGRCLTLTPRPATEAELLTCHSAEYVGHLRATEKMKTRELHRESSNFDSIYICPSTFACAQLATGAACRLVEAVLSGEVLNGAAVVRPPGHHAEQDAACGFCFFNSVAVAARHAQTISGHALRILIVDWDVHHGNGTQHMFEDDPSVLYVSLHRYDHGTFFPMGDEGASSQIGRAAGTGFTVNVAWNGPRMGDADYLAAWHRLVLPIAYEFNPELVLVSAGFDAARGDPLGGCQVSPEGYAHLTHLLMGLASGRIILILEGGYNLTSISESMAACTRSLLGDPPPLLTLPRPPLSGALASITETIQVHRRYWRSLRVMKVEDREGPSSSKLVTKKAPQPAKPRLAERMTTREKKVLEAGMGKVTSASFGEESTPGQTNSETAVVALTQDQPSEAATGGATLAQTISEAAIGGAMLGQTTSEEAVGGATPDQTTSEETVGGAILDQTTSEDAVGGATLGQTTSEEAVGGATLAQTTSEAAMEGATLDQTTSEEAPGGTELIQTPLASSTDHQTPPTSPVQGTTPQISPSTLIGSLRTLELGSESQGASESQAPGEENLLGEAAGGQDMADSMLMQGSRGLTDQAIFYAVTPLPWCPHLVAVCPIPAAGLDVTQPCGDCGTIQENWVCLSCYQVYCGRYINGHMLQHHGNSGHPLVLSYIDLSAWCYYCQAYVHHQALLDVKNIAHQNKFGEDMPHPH
# Histone deacetylase 4, sequence (P56524 whole entry): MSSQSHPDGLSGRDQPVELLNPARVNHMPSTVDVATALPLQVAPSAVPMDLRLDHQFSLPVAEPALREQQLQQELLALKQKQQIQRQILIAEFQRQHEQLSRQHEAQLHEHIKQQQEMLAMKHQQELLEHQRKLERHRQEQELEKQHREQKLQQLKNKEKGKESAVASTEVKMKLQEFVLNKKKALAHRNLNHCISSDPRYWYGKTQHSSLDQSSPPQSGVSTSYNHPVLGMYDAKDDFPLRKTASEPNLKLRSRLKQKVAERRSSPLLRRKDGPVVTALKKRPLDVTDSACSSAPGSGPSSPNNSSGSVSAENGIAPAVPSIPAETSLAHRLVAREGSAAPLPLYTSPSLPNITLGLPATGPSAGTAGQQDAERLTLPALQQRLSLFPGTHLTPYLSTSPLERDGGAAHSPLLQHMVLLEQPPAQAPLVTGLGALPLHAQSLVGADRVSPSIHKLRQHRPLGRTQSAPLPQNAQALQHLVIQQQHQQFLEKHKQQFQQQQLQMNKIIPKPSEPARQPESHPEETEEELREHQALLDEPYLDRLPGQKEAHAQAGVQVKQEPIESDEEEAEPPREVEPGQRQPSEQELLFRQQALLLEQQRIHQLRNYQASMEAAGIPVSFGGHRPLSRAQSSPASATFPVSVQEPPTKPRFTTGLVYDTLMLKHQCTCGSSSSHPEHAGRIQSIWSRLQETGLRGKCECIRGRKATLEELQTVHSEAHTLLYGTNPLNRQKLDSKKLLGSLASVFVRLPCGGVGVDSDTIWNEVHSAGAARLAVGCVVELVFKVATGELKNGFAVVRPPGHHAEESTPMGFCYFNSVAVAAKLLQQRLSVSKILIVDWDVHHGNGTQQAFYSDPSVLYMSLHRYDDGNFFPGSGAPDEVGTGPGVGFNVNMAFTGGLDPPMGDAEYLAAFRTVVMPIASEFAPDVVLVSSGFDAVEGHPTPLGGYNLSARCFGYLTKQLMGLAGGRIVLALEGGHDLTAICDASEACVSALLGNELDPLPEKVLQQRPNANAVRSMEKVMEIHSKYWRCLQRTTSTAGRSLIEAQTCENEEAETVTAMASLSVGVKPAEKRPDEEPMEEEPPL
# Histone deacetylase 2, sequence (Q92769 whole entry): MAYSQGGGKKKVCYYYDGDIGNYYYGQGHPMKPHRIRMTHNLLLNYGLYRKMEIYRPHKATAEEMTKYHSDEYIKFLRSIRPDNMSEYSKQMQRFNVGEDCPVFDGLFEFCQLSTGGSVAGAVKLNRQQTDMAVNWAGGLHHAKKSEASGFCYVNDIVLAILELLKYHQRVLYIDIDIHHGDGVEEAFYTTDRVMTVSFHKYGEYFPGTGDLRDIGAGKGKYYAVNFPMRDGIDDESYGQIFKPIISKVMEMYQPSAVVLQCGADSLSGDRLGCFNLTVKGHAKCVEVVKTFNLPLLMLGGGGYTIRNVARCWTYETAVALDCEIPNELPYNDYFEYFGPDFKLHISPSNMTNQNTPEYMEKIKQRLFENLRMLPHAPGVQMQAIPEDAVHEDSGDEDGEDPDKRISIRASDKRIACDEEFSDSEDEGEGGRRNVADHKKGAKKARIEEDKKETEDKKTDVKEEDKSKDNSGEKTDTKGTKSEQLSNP
Structure (SMILES),Ki [1] [µM],Ki [2] [nM],t1/2 [5] [h],Ki [6] [nM],Ki [7] [nM],Ratio Ki [8],Ratio Ki [10],Ratio Ki [13],Ratio Ki [14],Ratio Ki [15],Ki [16] [nM],Ki [17] [nM],GI50 at 72 h [3] [µM],GI50 [4] [µM],GI50 [9] [nM],GI50 [11] [µM],GI50 [12] [µM]
O=c1c(O)ccccc1-c1ccc2ccccc2c1,> 20,0.25,> 1,186,> 2500,> 100,> 100,> 100,> 100,> 100,> 2500,> 2500,93.1,32.1,1150,17.1,4.11
COc1cccc(C(C)C)cc1=O,11.6,> 2500,> 1,7.87,> 2500,,,,,,> 2500,> 2500,> 100,> 100,> 100000,> 100,> 100
COc1ccc(OC)c(-c2ccccc(O)c2=O)c1,> 20,0.42,> 1,811,> 2500,> 100,> 100,> 100,> 100,> 100,> 2500,> 2500,> 100,46.6,760,14.1,3.05
COc1ccc(-c2ccccc(O)c2=O)cc1,> 20,0.81,> 1,83.8,> 2500,> 100,> 100,> 100,> 100,> 100,> 2500,> 2500,> 100,57,620,35.9,2.87
CC(C)c1cccc(=O)c(O)c1 [HINOKITIOL],> 20,15.4,> 1,178,> 2500,,,,,,> 2500,> 2500,> 100,6.92,1100,19,4.99
COc1ccc(-c2ccccc(O)c2=O)c(OC)c1OC,> 20,0.23,> 1,124,> 2500,> 100,> 100,> 100,> 100,> 100,> 2500,> 2500,> 100,35,1860,21,4.74

# These reach a lower Ki [1]. Values come first.
Ki [1] [µM],Ki [2] [nM],t1/2 [5] [h],Ki [6] [nM],Ki [7] [nM],Ratio Ki [8],Ratio Ki [10],Ratio Ki [13],Ratio Ki [14],Ratio Ki [15],Ki [16] [nM],Ki [17] [nM],Structure (SMILES),GI50 at 72 h [3] [µM],GI50 [4] [µM],GI50 [9] [nM],GI50 [11] [µM],GI50 [12] [µM]
11.2,0.51,> 1,266,> 2500,> 100,> 100,> 100,> 100,> 100,> 2500,> 2500,COc1ccc(OC)c(-c2cccc(O)c(=O)c2)c1,> 100,> 100,5890,34.8,17.1
8.36,0.12,> 1,2.38,> 2500,,,,,,> 2500,> 2500,COc1ccc(-c2cccc(O)c(=O)c2)cc1,> 100,43.7,4620,91.6,8.95
10.9,0.06,> 1,1.47,> 2500,,,,,,> 2500,> 2500,O=c1cc(-c2ccccc2)cccc1O,> 100,53.4,670,18.5,4.14
0.99,0.04,> 1,123,> 2500,> 100,> 100,> 100,> 100,> 100,> 2500,> 2500,O=c1cc(C2CCCC2)cccc1O,> 100,> 100,6300,180,11.4
6.11,0.22,> 1,2.27,> 2500,,,,,,> 2500,> 2500,CCC(C)c1cccc(O)c(=O)c1 (configuration not stated),> 100,26.9,590,104,3.25

# Reference: ChEMBL document CHEMBL2407068, “Tropolones as lead-like natural products: the development of potent and selective histone deacetylase inhibitors” (ACS Med Chem Lett, 2013)
